Test results from paper PMC7056463 (British Journal of Pharmacology, 2020).
Values belong to the compound of their own block, whether it stands above or below them. Positions of bridges follow the written chain, without caps; N, C: chain ends. Residues, ends and D or L forms follow the SMILES beside them. No end group written: not given here.

Key:
[1] = tested on: spontaneously hypertensive rats; assay: Cardiac ANP and BNP mRNA by real time PCR in spontaneously hypertensive rats; assay type: in vivo, rat; settings: SHR; 3 days administration; RT‐PCR, relative to saline treated rats; n = 6
In short: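 After 3 days of subcutaneous osmotic minipump infusion (300 ng kg‐1 min‐1; saline controls) in male 12‐week SHR, cardiac RNA was isolated. 1 μg RNA was reverse‐transcribed and SYBR Green qPCR run with rat ANP and BNP primers. Melting curves checked product purity. Values are relative to saline‐treated rats; n = 6 per group.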

murine GC‐A = target: T1, murine GC‐A (Mus musculus, UniProt P18293); assay: cGMP formation in GC‐A‐transfected HEK293 cells; assay type: cell-based; settings: 1 μM peptide, 5 min; cGMP ELISA; n = 3 in triplicates
T1 sequence (P18293 29-1057): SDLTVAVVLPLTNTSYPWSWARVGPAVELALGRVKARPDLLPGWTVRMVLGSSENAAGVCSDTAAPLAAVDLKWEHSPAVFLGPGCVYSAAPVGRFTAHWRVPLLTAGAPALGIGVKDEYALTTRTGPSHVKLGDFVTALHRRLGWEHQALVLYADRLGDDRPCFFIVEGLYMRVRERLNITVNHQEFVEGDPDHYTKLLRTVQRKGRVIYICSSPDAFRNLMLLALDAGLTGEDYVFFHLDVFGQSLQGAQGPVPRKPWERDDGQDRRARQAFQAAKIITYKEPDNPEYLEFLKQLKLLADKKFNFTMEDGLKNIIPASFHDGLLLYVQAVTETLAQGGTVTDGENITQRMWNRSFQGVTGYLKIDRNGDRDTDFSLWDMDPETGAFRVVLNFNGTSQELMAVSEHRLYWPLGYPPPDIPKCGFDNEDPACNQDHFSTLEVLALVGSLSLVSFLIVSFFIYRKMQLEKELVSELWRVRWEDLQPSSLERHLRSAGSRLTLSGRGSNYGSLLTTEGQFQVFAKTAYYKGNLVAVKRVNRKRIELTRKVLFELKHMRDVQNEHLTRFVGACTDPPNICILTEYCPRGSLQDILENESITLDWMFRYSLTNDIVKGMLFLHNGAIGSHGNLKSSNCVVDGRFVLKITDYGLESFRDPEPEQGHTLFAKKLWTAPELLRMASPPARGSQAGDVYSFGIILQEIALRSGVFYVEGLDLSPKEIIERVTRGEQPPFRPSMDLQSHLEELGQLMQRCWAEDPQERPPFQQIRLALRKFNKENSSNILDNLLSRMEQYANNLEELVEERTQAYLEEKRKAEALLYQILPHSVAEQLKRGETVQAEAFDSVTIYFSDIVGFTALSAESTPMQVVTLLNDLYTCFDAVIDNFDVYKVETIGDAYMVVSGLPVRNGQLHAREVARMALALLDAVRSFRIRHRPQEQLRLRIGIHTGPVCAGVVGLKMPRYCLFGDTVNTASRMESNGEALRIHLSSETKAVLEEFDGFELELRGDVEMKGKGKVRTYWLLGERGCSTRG
In short: (§1)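 HEK293 cells in DMEM/10% FBS were transfected with murine GC‐A or GC‐B plasmid (PolyFect, DMEM/0.5% FBS); empty‐plasmid cells served as controls. After 24 h, cells were exposed to 1 μM peptide or Tris vehicle for 5 min, washed in cold HBSS and lysed. cGMP was measured by ELISA (405 nm, 570 nm correction) in pmol/mL; n = 3 in triplicates.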

murine GC‐B = target: T2, murine GC‐B (Mus musculus, UniProt Q6VVW5); assay: cGMP formation in GC‐B‐transfected HEK293 cells; assay type: cell-based; settings: 1 μM peptide, 5 min; cGMP ELISA; n = 3 in triplicates
T2 sequence (Q6VVW5 17-1047): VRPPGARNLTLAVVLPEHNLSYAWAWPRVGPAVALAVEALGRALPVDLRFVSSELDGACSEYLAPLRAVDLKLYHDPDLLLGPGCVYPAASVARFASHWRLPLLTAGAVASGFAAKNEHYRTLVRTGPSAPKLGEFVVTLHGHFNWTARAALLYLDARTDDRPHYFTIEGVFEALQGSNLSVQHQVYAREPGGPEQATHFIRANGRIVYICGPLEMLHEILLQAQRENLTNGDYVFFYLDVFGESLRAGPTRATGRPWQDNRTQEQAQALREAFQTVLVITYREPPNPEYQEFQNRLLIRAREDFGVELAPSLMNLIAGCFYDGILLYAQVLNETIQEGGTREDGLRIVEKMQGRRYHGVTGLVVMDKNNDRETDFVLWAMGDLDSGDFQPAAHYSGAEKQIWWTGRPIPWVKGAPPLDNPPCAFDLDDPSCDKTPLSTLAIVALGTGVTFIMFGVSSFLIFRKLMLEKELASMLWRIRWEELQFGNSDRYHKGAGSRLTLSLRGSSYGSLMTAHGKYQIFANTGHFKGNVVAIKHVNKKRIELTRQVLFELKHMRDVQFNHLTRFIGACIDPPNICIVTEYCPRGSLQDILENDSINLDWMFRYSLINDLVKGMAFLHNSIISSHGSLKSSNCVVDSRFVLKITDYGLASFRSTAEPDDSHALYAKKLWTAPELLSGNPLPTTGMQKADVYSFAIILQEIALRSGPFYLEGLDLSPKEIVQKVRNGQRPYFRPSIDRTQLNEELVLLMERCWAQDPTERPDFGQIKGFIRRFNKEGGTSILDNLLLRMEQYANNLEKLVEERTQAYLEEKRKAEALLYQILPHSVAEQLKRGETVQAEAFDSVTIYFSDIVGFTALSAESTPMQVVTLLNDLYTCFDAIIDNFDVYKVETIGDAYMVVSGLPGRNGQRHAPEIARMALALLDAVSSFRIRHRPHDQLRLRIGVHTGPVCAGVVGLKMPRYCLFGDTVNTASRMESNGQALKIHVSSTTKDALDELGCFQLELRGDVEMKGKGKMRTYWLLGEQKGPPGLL
In short: as §1

C57B/L6J mice = assay: Plasma cGMP after bolus injection in normotensive mice; assay type: in vivo, mouse; settings: plasma taken after 4 min haemodynamic measurement, cGMP ELISA
In short: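 Male 16‐week C57B/L6J mice (randomised, blinded) were anaesthetised with isoflurane, ventilated and kept at about 37°C, with a carotid pressure catheter and jugular cannula. After a 10‐min baseline, an i.v. bolus of 1.67 nmol peptide g‐1 or saline was given and haemodynamics followed for 4 min. EDTA blood was then taken by LV puncture. Plasma cGMP was ELISA‐measured after 95% ethanol extraction; n = 7 per peptide, 5 saline.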

[2] = tested on: spontaneously hypertensive rats; assay type: in vivo, rat
[3] = tested on: GC‐A and GC‐B double‐transfected HEK cells; assay: Dose–response of cGMP in GC‐A and GC‐B double‐transfected HEK cells; assay type: cell-based, mouse; settings: compared to BNP1‐32
In short: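 HEK293 cells were transfected with both murine GC‐A and GC‐B plasmids and used 24 h later. Cells were stimulated for 5 min with peptide at graded concentrations in Tris vehicle, washed in cold HBSS and lysed. cGMP was quantified by ELISA (405/570 nm). EC50 came from a sigmoidal dose–response fit, and curves were compared by two‐way ANOVA.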

[4] = Degradation of hBNP by human lung homogenate; assay type: in vitro ADME; settings: 10 μM peptide; human lung homogenate 90 μg protein 150 μL buffer; Tris 50 mM pH 7.5 with 0.1% BSA; 37°C; 10 min; LCMS

cGMP formation in GC‐A‐transfected HEK293 cells (murine GC‐A): significantly higher
Stimulation of GC‐B in transfected HEK293 cells (murine GC‐B): much more pronounced effect
cGMP effect on GC‐B transfected cells in comparison to BNP1‐32 (murine GC‐B): 3 fold
Compound: CC[C@H](C)[C@@H]1NC(=O)[C@H](CCCNC(=N)N)NC(=O)[C@H](CC(=O)O)NC(=O)[C@H]([C@@H](C)CC)NC(=O)[C@H](CCCCN)NC(=O)[C@H](Cc2c[nH]cn2)NC(=O)CNC(=O)[C@H](Cc2ccccc2)NC(=O)[C@@H](NC(=O)[C@H](CO)NC(=O)[C@H](CO)NC(=O)[C@@H](NC(=O)[C@H](Cc2c[nH]cn2)NC(=O)[C@@H](NC(=O)[C@@H](NC(=O)[C@H](CCCCN)NC(=O)[C@H](CO)NC(=O)[C@@H](N)CC(N)=O)C(C)C)[C@@H](C)O)[C@@H](C)CC)CSSC[C@@H](C(=O)N[C@@H](CC(N)=O)C(=O)N[C@@H](C)C(=O)N[C@@H](CC(C)C)C(=O)N[C@@H](CCCCN)C(=O)O)NC(=O)CNC(=O)[C@H](CC(C)C)NC(=O)[C@H](CCCNC(=N)N)NC(=O)[C@H](CO)NC(=O)[C@H](C(C)C)NC(=O)[C@H](CO)NC(=O)CNC1=O [BNP1‐30] (H-NSKVTHISSCFGHKIDRIGSVSRLGCNALK-OH; disulfide 10-26; N-terminus assumed)
Cardiac ANP mRNA [1]: more pronounced
Cardiac BNP mRNA levels [1]: significantly reduced
Increase in plasma cGMP levels compared to BNP1‐32 treated animals (C57B/L6J mice): more pronounced increase
Lowering of SBP ([2]; SHR, osmotic minipump 300 ng kg^‐1 min^‐1 for 3 days, versus saline group): 16%
Reduction of systolic BP (abstract) ([2]; model of severe hypertension, 3‐day infusion): 30 mmHg
Efficiency in dose‐response curves of double‐transfected HEK293 cells [3]: more efficient

cGMP formation in GC‐A‐transfected HEK293 cells (murine GC‐A): stimulated their native receptor GC‐A
Compound: BNP1‐32: murine B‐type natriuretic peptide 1‐32, synthesised by Biosyntan (SQGSTLRVQQRPQNSKVTHISSCFGHKIDRIG; Brain natriuretic peptide 45; UniProt P40753 77-108, looked up, fragment)

Compound: human BNP1‐32: mature human BNP1‐32
Degradation of hBNP1‐32 in human lung homogenate [4]: decreased peak area

Compound: murine ANP: murine atrial natriuretic peptide (SLRRSSCFGGRIDRIGAQSGLGCNSFRY; disulfide 7-23 (inferred); ends not checked; UniProt P05125 123-150, looked up)
cGMP formation in GC‐A‐transfected HEK293 cells (murine GC‐A): stimulated their native receptor GC‐A
